Measurements from PubChem BioAssay AID704 (The Scripps Research Institute Molecular Screening Center, 2007).
Among all 97,000 compounds or so, about 770 (0.79%) were called active. The entries come from a sample that favours actives as a whole. Unmarked numbers belong to inactive results.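 The calls were made as follows: active = inhibition above the screen-wide mean plus 3 SD (cut at about 35% in these data); inactive = the rest.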

These molecules were tested against Protein Rev (Human immunodeficiency virus type 1 group M subtype B (isolate WMJ22)) (UniProt P05866) (assay: disruptors of Rev peptide-RRE RNA complex – biochemical, FRET, protein-RNA interaction, primary screen (AID 704;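 also: 0% = median DMSO wells and 100% = median Neomycin B control wells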)). Conditions: Rev peptide-RRE RNA binding, at 8 µM, active compounds read high.
In short: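 Test system: Cy5-tagged RRE RNA duplex with fluorescein-tagged Rev peptide | Read-out: % inhibition of FRET ratio versus controls | Probe or stimulus: Labelled Rev peptide | Incubation: 5 min RNA-compound premix plus 15 min binding step, 25 °C | Technique: FRET fluorescence readout | Benchmarks: DMSO low control, neomycin B high control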

Protein Rev (Human immunodeficiency virus type 1 group M subtype B (isolate WMJ22)), sequence (P05866 whole entry, looked up): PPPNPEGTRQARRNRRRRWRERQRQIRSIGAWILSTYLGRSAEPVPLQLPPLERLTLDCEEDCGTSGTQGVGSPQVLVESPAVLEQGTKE

Structure (SMILES)	inhibition
Cn1nc(C(F)(F)F)c(C(=O)Nc2cccc(C(F)(F)F)c2)c1SCc1ccc(Cl)cc1	9.7%
CC(C)CCNC(=O)Cn1c(=O)oc2cc(S(=O)(=O)N3CC(C)CC(C)C3)ccc21 (stereo not drawn)	4.77%
CCNCCC(=O)N1c2ccccc2Sc2ccc(NC(=O)OCC)cc21	-4.36%
c1ccc(-c2csc(N3CCc4ccccc4C3)n2)cc1	3.58%
CN1/C(=c2/s/c(=C3/C(=O)N(c4ccccc4)NC3=Nc3ccccc3)n(C)c2=O)C(C)(C)c2ccccc21	96.1% [fluorescence artefact?] (active)
NC1=NC(=O)C2(COC(c3ccccc3Cl)OC2)S1 (stereo not drawn)	1.07%
CCN(CC)c1ccc2oc(=O)c(C)nc2c1	121% [fluorescence artefact?] (active)
CCOc1cccc(-n2nnnc2-c2ccc(OC)cc2)c1	1.17%
CNC(=O)/C(=C\C=C\c1ccccc1)NC(=O)c1ccc([N+](=O)[O-])cc1	3.26%
CC(CN1CCOCC1)c1ccccc1 (stereo not drawn)	10.4%
Cc1ccc(S(=O)(=O)/N=C(/Nc2ccccn2)c2ccc(Cl)cc2)cc1	3.03%
Cc1[nH]n(-c2ccccc2)c(=O)c1CCOC(=O)c1ccc(C(F)(F)F)cc1	3.64%
O=C(Nc1ccccc1-c1nnn(CC(=O)N2CCCc3ccccc32)n1)c1cccc(Cl)c1	13.6%
COC(=O)C1=C(C)NC(=O)NC1/C=C/c1ccccc1 (stereo not drawn)	7.27%
Cc1ccc(-n2c(CNc3ccc(F)cc3)nnc2SCC(=O)N2CCOCC2)cc1	5.16%
CCCNC(=O)CN(Cc1ccccc1F)S(=O)(=O)c1ccc(C)cc1	8.11%
CCOC(=O)c1sc(C)c2c1NC(C)(c1cccc3ccccc13)NC2=O (stereo not drawn)	18.2%
COc1cccc(C(=O)c2cc3ccc(O)cc3oc2=O)c1	2.17%
CCOC(=O)C1=C(C)Nc2sc(C(=O)c3ccc(Br)cc3)c(N)c2C1c1ccc(C(=O)OC)cc1 (stereo not drawn)	7.08%
Cc1cccc(CSc2nnc(NC(=O)CSc3nnc(C)s3)s2)c1	2.97%
O=c1cc(C(F)(F)F)[nH]c(=O)n1C1CCCCC1	8.66%
O=C(NCCOc1ccccc1)c1ccccc1	7.52%
Cc1cc(C)n(C(=O)CCNC(=O)c2ccccc2Cl)n1	4.01%
COc1ccc(CN(CC(=O)NC2CCCC2)C(=O)CCC(=O)Nc2cc(C)on2)cc1	-2.37%

Structure (SMILES)	inhibition
O=S(=O)(N1CCCCC1)N1CCNCC1	0.92%
N#Cc1c(N)n(CCOC(=O)c2ccc(Cl)cc2)c2nc3ccccc3nc12	7.97%
CC1=NN(Cc2ccccc2)C(=O)/C1=C/c1ccc(N(C)C)cc1	13.1%
CCCCCCCCOC1OC(CO)C(O)C(O)C1NC(C)=O (stereo not drawn)	-1.01%
COc1ccccc1NC(=O)C1=C(C)NC2=C(C(=O)CCC2)C1c1ccc(C)o1 (stereo not drawn)	-3.73%
CN(C)c1ccc(/C=C2\NC(=S)N(Cc3ccccc3)C2=O)cc1	136% [fluorescence artefact?] (active)
Cc1cccc(N(C(=O)c2ccc(CN3CCOCC3)o2)C(C(=O)NC2CCCCC2)c2ccc(F)cc2)c1 (stereo not drawn)	0.55%
CCCN1CC=C2C(C#N)=C(N)C(C#N)(C#N)C(c3cc(OC)ccc3OC)C2C1 (stereo not drawn)	71.8% (active)
CC1=NN(c2cccc(Cl)c2)C(=O)C12CC(C)=C(C)CS2 (stereo not drawn)	16.6%
CC1CCN(C(=O)CN(c2ccc(Oc3ccccc3)cc2)S(C)(=O)=O)CC1	2.29%
Cc1cccc(NC(=O)CSc2nc3c(c(=O)[nH]2)CCCC3)c1C	5.45%
O=C(Cc1c[nH]c2ccccc12)OCCOC(=O)Cc1c[nH]c2ccccc12	3.26%
CCOC(=O)c1cc2n(c1C)-c1ccccc1C2=O	7.43%
CC(=O)Oc1ccc(NC(=O)CCC2CCCCC2)c(C(=O)O)c1	-1.47%
Cc1noc(C)c1C(=O)OCC(=O)/C=C1\N(C)c2ccccc2C1(C)C	2.24%
CCCCOC(=O)Cn1c(=O)n(CC(=O)OCCCC)c2cc(C)ccc21	3.29%
CCOC(=O)C1=C(C)NC2=C(C(=O)CC(C)(C)C2)C1c1ccsc1 (stereo not drawn)	0.96%
Clc1ccc(-c2cc(COc3ccccc3)no2)cc1Cl	17.6%
Cn1c(SCC(=O)N2CCCc3ccccc32)nc2ccccc2c1=O	3.69%
Cc1nc(-c2ccccc2)sc1-c1nc(-c2ccccc2)ncc1S(=O)(=O)c1ccccc1	2.59%
Cc1cc(=O)oc(C)c1C(=O)NCc1ccc(F)cc1	8.7%
COc1ccc(N(CC(=O)NC2CCCCC2)S(=O)(=O)c2c(C)[nH]c(=O)[nH]c2=O)cc1	-2.97%
O=C(Nc1sc2c(c1-c1nc3ccccc3[nH]1)CCCC2)C1CC1	12.5%
OC(COc1ccc2c(c1)CCC2)CN1CCN(c2cccc(Cl)c2)CC1 (stereo not drawn)	13.2%

Structure (SMILES)	inhibition
Cc1ccc2nc(Nc3ccccc3O)nc(-c3ccccc3)c2c1	9.78%
CCCCNC(=O)OC(C)CNC(=O)OC (stereo not drawn)	-1.24%
CCN1C(=O)C(CC(=O)Nc2cc(C)ccc2C)SC1=Nc1ccc(S(N)(=O)=O)cc1 (stereo not drawn)	9.41%
Cc1nn(CCOc2ccccc2)c(=O)n1-c1ccccc1F	5.48%
CCOc1ccc(NC(=O)N(CC(C)C)CC(C)C)cc1	7.89%
CCOc1ccc(C(CCc2ccccc2)NC(=O)c2ccc(OC)c(OC)c2)cc1OCC (stereo not drawn)	-1.68%
COc1ccc(C(=O)N2CC3(C)CC2CC(C)(C)C3)cc1OC (stereo not drawn)	1.95%
Oc1ccc(-c2onc3ccc(Cl)cc23)cc1	47.9% (active)
Cc1ccc(-n2c(C)cc(/C=C(\C#N)C(=O)NCC3CCCO3)c2C)cc1 (stereo not drawn)	-6.05%
C=CCNc1cnn(-c2ccc(C)cc2)c(=O)c1Cl	-1.57%
Cc1cc(=O)oc(C)c1C(=O)Nc1cnc2ccccc2c1	53% (active)
CCOC(=O)c1c(NC(=S)NC(=O)c2ccco2)sc2c1CCCC2	0.19%
CCOC(=O)C1=C(CN2CCc3ccccc32)NC(=O)NC1c1ccc(Cl)cc1 (stereo not drawn)	10.3%
CC(=O)c1ccc(S(=O)(=O)N2CCN(c3nc4c(C)c(C)ccc4cc3C#N)CC2)cc1	9.9%
CC(C)OC(=O)CN1C(=O)C(=O)c2ccccc21	9.74%
CCOC(=O)c1c(NC(=S)Nc2ccccc2)sc2c1CCN(C)C2	103% [fluorescence artefact?] (active)
CC(C)c1ccc(C(=O)NCCCc2ccccc2)cc1	16.8%
CCOCCOCCC(C(=O)O)P(=O)(c1ccccc1)c1ccccc1 (stereo not drawn)	0.47%
Cc1cc(N2CCN(S(=O)(=O)c3ccc(C)c(C)c3)CC2)c2ccccc2n1	16.5%
CN1/C(=C\C=C2\N=C(c3ccc(F)cc3)OC2=O)C(C)(C)c2ccccc21	48.7% (active)
COc1cc(/C=C(\C#N)c2nc3c(s2)CC(C)CC3)ccc1O (stereo not drawn)	66% (active)
O=C(C1=C(O)C(=O)N(Cc2ccccc2)C1c1ccco1)c1ccco1 (stereo not drawn)	0.29%
Cc1ccc(-n2nc3cc(C)c(NC(=O)c4cccnc4)cc3n2)cc1	6.32%
COc1nc(NC2CCCCC2)nc(N2CCCCCC2)n1	2.85%

Structure (SMILES)	inhibition
O=C(COc1ccc(/C=N/NS(=O)(=O)c2ccccc2)cc1)NCCc1ccccc1	6.41%
CCOCN(C(=O)Cn1c(C(C)O)nc2ccccc21)c1c(C)cccc1CC (stereo not drawn)	2.37%
CC(C)(C)n1nnnc1C(c1ccc(Cl)cc1)N1CCSCC1 (stereo not drawn)	3.16%
Cc1ccc(-n2c(C)cc(/C=N/Nc3ccc([N+](=O)[O-])cn3)c2C)c(C)c1	31.5%
CCN(CC)C(=O)CSc1ncnc2c1cnn2-c1ccccc1	9.25%
COc1ccc(-c2nn(C)c(=O)c3ccccc23)cc1NC(=O)COc1ccccc1	0.74%
Cc1cc(C)cc(OCC(=O)NNC(=O)c2cc3ccccc3oc2=O)c1	3.32%
O=C(c1ccc2c(c1)OCO2)N1CCOCC1	2.74%
Cc1ccccc1NC(=O)c1ccccc1	3.87%
COC(=O)C(C)n1cnc2c(nnn2-c2cccc(Cl)c2)c1=O (stereo not drawn)	3.58%
CCCC(=O)n1nc(-c2ccccc2)nc1N	0.74%
CCCCn1c(=S)[nH]c2cc(S(=O)(=O)N3CCCCC3)ccc21	1.26%
CCOCc1nnc(NC(=O)CSc2ccc(C)cc2)s1	6.99%
CCOc1ccc(CN(Cc2ccco2)S(=O)(=O)c2ccc(-n3cnnn3)c(OC)c2)cc1	18.6%
Cn1c2c(c(=O)n(C)c1=O)C(c1cccc([N+](=O)[O-])c1)Nc1ccccc1O2 (stereo not drawn)	0.04%
Brc1ccc(C2=CC(c3ccco3)n3ncnc3N2)cc1 (stereo not drawn)	124% [fluorescence artefact?] (active)
O=C1CSC(c2ccccc2)N1c1nc(-c2ccc(Cl)cc2Cl)cs1 (stereo not drawn)	11.2%
CC(=O)Nc1ccc(OCC(O)CN2CCN(c3ccccc3Cl)CC2)cc1 (stereo not drawn)	-0.14%
O=C(CC12CC3CC(CC(C3)C1)C2)Nc1ccc2c(c1)COC2=O	11.5%
COc1ccc(CCNC(=S)NC(=O)/C=C/c2ccc(C)cc2)cc1OC	-2.76%
CC1CN(c2nc(-c3ccccc3)nnc2-c2ccccc2)CC(C)O1 (stereo not drawn)	8.23%
